Source: ChEMBL document CHEMBL1121658, “Novel immunosuppressive agents. Potent immunological activity of some bensothiopyrano [4,3-c]pyrazol-3-ones” (J Med Chem, 1981)

Key:
Mus musculus [1] = species on record: Mus musculus; experiment: Compound was evaluated for the dose required to inhibit the cellular response to 50% (immune activity); format: functional
Procedure, shortened: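 Cellular response to EL4 in Balb/c mice measured by spleen-cell lysis of 51Cr-labeled EL4 cells (3 h, 37 °C). Mice were given oral daily doses from day 0 to day 9 at several levels, tested up to 300 mg/kg. ED50 was obtained by linear interpolation between the doses giving above and below 50% inhibition.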

Mus musculus [2] = species on record: Mus musculus; experiment: Compound was evaluated for the dose required to inhibit the humoral response to 50% (immune activity); format: functional
Procedure, shortened: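 Humoral response to EL4 in Balb/c mice measured as complement-dependent lysis titer of 51Cr-labeled EL4 cells by day-10 sera. Mice were given oral daily doses from day 0 to day 9 at several levels. ED50 was obtained by linear interpolation between the doses bracketing 50% inhibition of the control titer.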

Mus musculus [3] = experiment: Immunological activity in mice as the percentage of suppression of the cellular response to EI4 tumor cells at 10 mg/kg; format: functional
Procedure, shortened: (§1)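 Balb/c mice, groups of 10, immunized ip on day 0 with 10^7 EL4 ascites tumor cells. Dosed orally 10 mg/kg once daily days 0-9, in water with a little NaOH (circa pH 8.5); saline controls. On day 10, spleen cells (1.5×10^7 viable) incubated with 51Cr-labeled EL4 cells (0.5×10^6) for 3 h at 37 °C in 10% CO2. Lysis corrected for spontaneous release; reported as % inhibition of control lysis.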

Mus musculus [4] = experiment: Compound was evaluated for immunological activity in mice as the percentage of suppression of the humoral response to EI4 tumor cells at 10 mg/kg, po; format: functional
Procedure, shortened: (§2)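 Balb/c mice, groups of 10, immunized ip on day 0 with 10^7 EL4 cells. Dosed orally 10 mg/kg once daily days 0-9, in water with a little NaOH (pH ~8.5); saline controls. Titer taken as the dilution giving 50% maximal lysis; reported as % inhibition of control titer.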

Mus musculus [5] = experiment: Compound was evaluated for immunological activity in mice as the percentage of suppression of the humoral response to EI4 tumor cells at 10 mg/kg, po; Data unreliable; format: functional, organism-based; parameters: dose 10 mg/kg; procedure, shortened: as §2
[6] = Acid dissociation constant was determined; format: ADME
Procedure, shortened: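 pKa by potentiometric titration in 2:1 dioxane-H2O (v/v) against 0.5 N NaOH; apparent pKa read as the pH at half-neutralization.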

Mus musculus [7] = experiment: Compound was evaluated for immunological activity in mice as the percentage of suppression of the cellular response to EI4 tumor cells at 10 mg/kg, po; format: functional; procedure, shortened: as §1

| pKa [6] | Compound | ED50 (Mus musculus [1]) [mg/kg] | ED50 (Mus musculus [2]) [mg/kg] | Suppression (Mus musculus [3]) [%] | Suppression (Mus musculus [4]) [%] | Suppression (Mus musculus [5]) | Suppression (Mus musculus [7]) [%] |
| --- | --- | --- | --- | --- | --- | --- | --- |
|  | CS(=O)(=O)c1ccc(-n2nc3c(c2O)CSc2ccccc2-3)cc1 | > 300 | 170 | 1 | 28 |  |  |
|  | Oc1c2c(nn1-c1cc(Cl)cc(Cl)c1)-c1ccccc1SC2 | 31 | 8 | 19 | 73 |  |  |
|  | Cn1cnc([N+](=O)[O-])c1Sc1ncnc2[nH]cnc12 [AZATHIOPRINE] |  |  | -3 | 6 |  |  |
|  | Oc1[nH]nc2c1CSc1ccccc1-2 |  |  | 1 |  | Data unreliable |  |
|  | Oc1c2c(nn1-c1ccc(F)cc1)-c1ccccc1SC2 | 5.5 | 3.3 | 86 | >90 |  |  |
| 7.13 | Oc1c2c(nn1-c1ccc(Br)cc1)-c1ccccc1SC2 | 3.3 | 2 | 84 | >90 |  |  |
|  | Oc1c2c(nn1-c1ccc(C(F)(F)F)cc1)-c1ccccc1SC2 | 6.5 | 6 | 71 | >90 |  |  |
| 7.56 | Oc1c2c(nn1-c1ccc(Cl)cc1)-c1ccccc1SC2 | 2 | 0.5 | >90 | >90 |  |  |
|  | O=P1(N(CCCl)CCCl)NCCCO1 (centres undefined) [CYCLOPHOSPHAMIDE ANHYDROUS] |  |  | 52 | >90 |  |  |
| 7.48 | Oc1c2c(nn1-c1ccccc1)-c1ccccc1SC2 | 130 | 70 | 1 |  | Data unreliable |  |
|  | [O-][S+]1Cc2c(nn(-c3ccc(Cl)cc3)c2O)-c2ccccc21 (centres undefined) |  |  | >90 | >90 |  |  |
|  | Oc1c2c(nn1Cc1ccccc1)-c1ccccc1SC2 |  |  | -3 | 0 |  |  |
|  | Oc1c2c(nn1CC(F)(F)F)-c1ccccc1SC2 |  |  | -2 | 17 |  |  |
|  | Oc1c2c(nn1-c1ccccn1)-c1ccccc1SC2 |  |  | 2 | -19 |  |  |
|  | Oc1c2c(nn1-c1ccc(Cl)c(Cl)c1)-c1ccccc1SC2 | 3 | 1 | 62 | 87 |  |  |
|  | O=[N+]([O-])c1ccc(-n2nc3c(c2O)CSc2ccccc2-3)cc1 |  |  | 27 |  | Data unreliable |  |
| 7.64 | Cc1ccc(-n2nc3c(c2O)CSc2ccccc2-3)cc1 |  |  | 19 | 46 |  |  |
|  | O=c1c2csc3ccccc3c-2nn1-c1ccc(Cl)cc1 |  |  | 63 | >90 |  |  |
|  | Oc1c2c(nn1-c1cccc(Cl)c1)-c1ccccc1SC2 | 45 | 9 |  | 67 |  | 16 |
|  | Oc1c2c(nn1-c1ccc(Cl)cc1Cl)-c1ccccc1SC2 |  |  | -4 | 20 |  |  |
|  | Sc1ncnc2nc[nH]c12 [MERCAPTOPURINE ANHYDROUS] |  |  | 63 | 52 |  |  |
|  | Cn1nc2c(c1O)CSc1ccccc1-2 |  |  | 14 | -3 |  |  |
| 7.28 | Oc1c2c(nn1-c1cccc(Cl)c1Cl)-c1ccccc1SC2 |  |  | 5 | 51 |  |  |
|  | Oc1c2c(nn1-c1c(Cl)cccc1Cl)-c1ccccc1SC2 |  |  | 1 | 4 |  |  |
| 7.76 | COc1ccc(-n2nc3c(c2O)CSc2ccccc2-3)cc1 | 240 | 150 | -11 | -6 |  |  |
| 7.74 | Oc1c2c(nn1-c1ccccc1Cl)-c1ccccc1SC2 |  |  | 8 | 45 |  |  |
